# What was measured:
# Rattus norvegicus [1] = assay: Biodistribution of compound in rat eye at 360 min after intravenous administration; format: ADME, organism-based; conditions: in vivo, 6 h
# Summary of the method: (§1)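 Time course in Sprague-Dawley rats after lateral tail-vein injection of the 99mTc complex in normal saline (~12.5 μCi/mL) at ~25 μCi/kg. Tissues were sampled at the stated times, washed with saline, blotted, weighed and γ-counted to give percent injected dose per g. Values are averages of male and female rats.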
# Rattus norvegicus [2] = assay: Biodistribution of compound in rat muscle at 360 min after intravenous administration; format: ADME, organism-based, Muscle tissue; conditions: in vivo, 6 h
# Summary of the method: (§2)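 Rats received the 99mTc complex in normal saline (~12.5 μCi/mL) by lateral tail vein injection at ~25 μCi/kg and were killed by cervical dislocation at the stated time. Tissues were washed with saline, blotted, weighed and γ-counted to give percent injected dose/g. Time-course values are averages of male and female rats.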
# Rattus norvegicus [3] = assay: Biodistribution of compound in rat feces at 360 min after intravenous administration; format: ADME, organism-based; conditions: in vivo, 6 h
# Rattus norvegicus [4] = assay: Biodistribution of compound in rat gonads at 180 min after intravenous administration; format: ADME, organism-based, Gonad; conditions: in vivo, 3 h; summary of the method: as §1
# Rattus norvegicus [5] = assay: Biodistribution of compound in rat bone marrow at 90 min after intravenous administration; format: ADME, organism-based; conditions: in vivo, 1.5 h; summary of the method: as §1
# Rattus norvegicus [6] = assay: Biodistribution of compound in rat kidney at 360 min after intravenous administration; format: ADME, organism-based; conditions: in vivo, 6 h; summary of the method: as §1
# Rattus norvegicus [7] = assay: Biodistribution of compound in rat heart at 5 min after intravenous administration; format: ADME, organism-based; conditions: in vivo; summary of the method: as §1
# Rattus norvegicus [8] = assay: Biodistribution of compound in rat bone marrow at 180 min after intravenous administration; format: ADME, organism-based; conditions: in vivo, 3 h; summary of the method: as §1
# Rattus norvegicus [9] = assay: Biodistribution of compound in rat lungs at 360 min after intravenous administration; format: ADME, organism-based, Lung; conditions: in vivo, 6 h; summary of the method: as §2
# Rattus norvegicus [10] = assay: Biodistribution of compound in rat lungs at 1440 min after intravenous administration; format: ADME, organism-based, Lung; conditions: in vivo, 24 h; summary of the method: as §2
# [11] = Biodistribution of compound in rat muscle after 5 min of administration; format: ADME, organism-based, Muscle tissue; conditions: in vivo; summary of the method: as §2
# Rattus norvegicus [12] = assay: Biodistribution of compound in rat kidney after 5 min of administration; format: ADME, organism-based; conditions: in vivo
# Summary of the method: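 Female Sprague-Dawley rats (150–200 g) received the 99mTc complex in normal saline (~12.5 μCi/mL) via a lateral tail vein at ~25 μCi/kg. They were killed by cervical dislocation 5 min after injection. Tissues were washed with saline, blotted, weighed and γ-counted, and the read-out was percent injected dose per g tissue.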
# [13] = The compound was tested for the plasma binding in human; format: ADME, cell-free
# Summary of the method: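 Fresh heparinized human plasma (1.0 mL, obtained daily) was spiked with 0.02 mL test solution and incubated about 15 min. Duplicate samples went through saline-equilibrated Sephadex G-25 desalting columns by centrifugation. Eluate and gel were γ-counted for 1 min or to 1% σ error. % bound = net cpm eluate / net cpm (eluate + gel) × 100.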
# Rattus norvegicus [14] = assay: Biodistribution of compound in rat bone at 360 min after intravenous administration; format: ADME, organism-based, Bone element; conditions: in vivo, 6 h; summary of the method: as §1
# Rattus norvegicus [15] = assay: Biodistribution of compound in rat blood at 1440 min after intravenous administration; format: ADME, organism-based; conditions: in vivo, 24 h; summary of the method: as §1
# Rattus norvegicus [16] = assay: Biodistribution of compound in rat lung after 5 min of administration; format: ADME, organism-based; conditions: in vivo; summary of the method: as §2
# Rattus norvegicus [17] = assay: Biodistribution of compound in rat blood at 45 min after intravenous administration; format: ADME, organism-based; conditions: in vivo, 0.75 h; summary of the method: as §1
# Rattus norvegicus [18] = assay: Biodistribution of compound in rat bone marrow at 5 min after intravenous administration; format: ADME, organism-based; conditions: in vivo; summary of the method: as §1
# Rattus norvegicus [19] = assay: Biodistribution of compound in rat kidney at 45 min after intravenous administration; format: ADME, organism-based; conditions: in vivo, 0.75 h; summary of the method: as §1
# Rattus norvegicus [20] = assay: Biodistribution of compound in rat bone at 5 min after intravenous administration; format: ADME, organism-based, Bone element; conditions: in vivo; summary of the method: as §1
# Rattus norvegicus [21] = assay: Biodistribution of compound in rat gonads at 5 min after intravenous administration; format: ADME, organism-based, Gonad; conditions: in vivo; summary of the method: as §1
# Rattus norvegicus [22] = assay: Biodistribution of compound in rat heart at 1440 min after intravenous administration; format: ADME, organism-based; conditions: in vivo, 24 h; summary of the method: as §1
# Rattus norvegicus [23] = assay: Biodistribution of compound in rat liver at 1440 min after intravenous administration; format: ADME, organism-based; conditions: in vivo, 24 h; summary of the method: as §1
# Rattus norvegicus [24] = assay: Biodistribution of compound in rat gonads at 1440 min after intravenous administration; format: ADME, organism-based, Gonad; conditions: in vivo, 24 h; summary of the method: as §1
# Rattus norvegicus [25] = assay: Biodistribution of compound in rat urine at 360 min after intravenous administration; format: ADME, organism-based; conditions: in vivo, 6 h; summary of the method: as §2
# Rattus norvegicus [26] = assay: Biodistribution of compound in rat eye at 180 min after intravenous administration; format: ADME, organism-based; conditions: in vivo, 3 h; summary of the method: as §1
# Rattus norvegicus [27] = assay: Biodistribution of compound in rat gonads at 360 min after intravenous administration; format: ADME, organism-based, Gonad; conditions: in vivo, 6 h; summary of the method: as §1
# Rattus norvegicus [28] = assay: Biodistribution of compound in rat muscle at 5 min after intravenous administration; format: ADME, organism-based, Muscle tissue; conditions: in vivo; summary of the method: as §2
# Rattus norvegicus [29] = assay: Biodistribution of compound in rat feces at 1440 min after intravenous administration; format: ADME, organism-based; conditions: in vivo, 24 h
# Rattus norvegicus [30] = assay: Biodistribution of compound in rat muscle at 180 min after intravenous administration; format: ADME, organism-based, Muscle tissue; conditions: in vivo, 3 h; summary of the method: as §2
# Rattus norvegicus [31] = assay: Biodistribution of compound in rat blood at 90 min after intravenous administration; format: ADME, organism-based; conditions: in vivo, 1.5 h; summary of the method: as §1
# Rattus norvegicus [32] = assay: Biodistribution of compound in rat muscle at 1440 min after intravenous administration; format: ADME, organism-based, Muscle tissue; conditions: in vivo, 24 h; summary of the method: as §2
# Rattus norvegicus [33] = assay: Biodistribution of compound in rat kidney at 5 min after intravenous administration; format: ADME, organism-based; conditions: in vivo; summary of the method: as §1
# Rattus norvegicus [34] = assay: Biodistribution of compound in rat lungs at 45 min after intravenous administration; format: ADME, organism-based, Lung; conditions: in vivo, 0.75 h; summary of the method: as §2
# Rattus norvegicus [35] = assay: Biodistribution of compound in rat liver at 90 min after intravenous administration; format: ADME, organism-based; conditions: in vivo, 1.5 h; summary of the method: as §2
# Rattus norvegicus [36] = assay: Biodistribution of compound in rat eye at 1440 min after intravenous administration; format: ADME, organism-based; conditions: in vivo, 24 h; summary of the method: as §1
# Rattus norvegicus [37] = assay: Biodistribution of compound in rat liver at 360 min after intravenous administration; format: ADME, organism-based; conditions: in vivo, 6 h; summary of the method: as §2
substance,measurement,setting,value
"Bis(1,3,5-trimethylbenzene)technetium",Dose/g,Rattus norvegicus [1],0.019 % dose
same,Dose/g,Rattus norvegicus [2],29 % dose/organ
same,Dose/g,Rattus norvegicus [3],0.4 % dose
same,Dose/g,Rattus norvegicus [4],0.055 % dose
same,Dose/g,Rattus norvegicus [5],0.13 % dose/organ
same,Dose/g,Rattus norvegicus [6],0.9 % dose
same,Dose/g,Rattus norvegicus [7],1.37 % dose
same,Dose/g,Rattus norvegicus [8],0.13 % dose/organ
same,Dose/g,Rattus norvegicus [9],0.34 % dose/organ
same,Dose/g,Rattus norvegicus [10],0.2 % dose/organ
same,Dose/g,[11],0.35%
same,Dose/g,Rattus norvegicus [12],7.9%
same,Plasma binding,[13],21%
same,Dose/g,Rattus norvegicus [14],1.3 % dose
same,Dose/ml,Rattus norvegicus [15],0.13 % dose
same,Dose/g,Rattus norvegicus [16],0.82%
same,Dose/ml,Rattus norvegicus [17],1.24 % dose
same,Dose/g,Rattus norvegicus [18],0.37 % dose/organ
same,Dose/g,Rattus norvegicus [19],5.8 % dose
same,Dose/g,Rattus norvegicus [20],3.5 % dose/organ
same,Dose/g,Rattus norvegicus [21],0.1 % dose
same,Dose/g,Rattus norvegicus [22],0.77 % dose
same,Dose/g,Rattus norvegicus [23],0.3 % dose/organ
same,Dose/g,Rattus norvegicus [24],0.018 % dose
same,Dose/ml,Rattus norvegicus [25],16 % dose
same,Dose/g,Rattus norvegicus [26],0.016 % dose
same,Dose/g,Rattus norvegicus [27],0.05 % dose
same,Dose/g,Rattus norvegicus [28],30 % dose/organ
same,Dose/g,Rattus norvegicus [29],36.2 % dose
same,Dose/g,Rattus norvegicus [30],30 % dose/organ
same,Dose/ml,Rattus norvegicus [31],1.02 % dose
same,Dose/g,Rattus norvegicus [32],25 % dose/organ
same,Dose/g,Rattus norvegicus [33],13.6 % dose
same,Dose/g,Rattus norvegicus [34],0.86 % dose/organ
same,Dose/g,Rattus norvegicus [35],3.6 % dose/organ
same,Dose/g,Rattus norvegicus [36],0.01 % dose/organ
same,Dose/g,Rattus norvegicus [37],0.8 % dose/organ

# Source: ChEMBL document CHEMBL1125797, “Synthesis, characterization and myocardial uptake of cationic bis(arene)technetium(I) complexes” (J Med Chem, 1991)
